Screens: PubChem, several laboratories
AHR act: AHR activators, primary screen, cell-based, luminescence, luciferase reporter, human; Aryl hydrocarbon receptor (Homo sapiens), P35869; AHR-responsive luciferase reporter cells; activation, % at 5 µM; 2.5% of 320,000 active; AID 2796, 2010; in the data active means activation above about 47%;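 further: 0% = vehicle wells and 100% = reference agonist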
Efflux pump inh: inhibitors of Candida efflux pumps in yeast, primary screen, S. cerevisiae, Nile Red, multiplex | AID 485275, 2010 | inhibition, % at 10 µM | 0.44% of 330,000 active | S. cerevisiae Candida pump triplex;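 active means plate passing quality check with inhibition over a set limit, or well fluorescence over plate mean plus 4 SD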;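 further: Nile Red retained in pooled yeast measured as flow cytometry median fluorescence; 0% = buffer negative control and 100% = Enniatin B positive control; higher means more Nile Red kept so more efflux inhibition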
SMARCA2 activ: SMARCA2 (BRM) function activators, primary screen, cell-based, luminescence, high throughput | MG213 cells, MMTV-luciferase reporter, dexamethasone, overnight | activation, % at 9.1 µM | 1% of 370,000 active | AID 652017, 2013; in the data active means activation above about 7.8%;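 further: 0% = vehicle wells and 100% = reference activator wells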
TbMetRS inhib: T. brucei MetRS inhibitors, primary screen, biochemical, luminescence; 0.4% of 360,000 active; inhibition, % at 11.9 µM; purified T. brucei MetRS, ATP depletion, Kinase-Glo luminescence; methionyl-tRNA synthetase (Trypanosoma brucei brucei);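 active means inhibition above a per-plate cutoff of the control wells' mean inhibition plus 3 SD, cut at about 5.5% in these data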;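 further: 0% = DMSO wells median and 100% = median of wells with control inhibitor compound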
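Assay system: T. brucei methionyl-tRNA synthetase, purified | Medium: HEPES buffer with MgCl2, KCl, DTT, spermine, BSA, pyrophosphatase | Compound: 11.9 µM single point | Incubation: 15 min enzyme-compound preincubation, 2 h reaction, 10 min detection, 25 °C | Measured by: Kinase-Glo luciferase luminescence reporting remaining unconsumed ATP | Measure: % inhibition normalized to control-well medians | Replication: Singlicate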
H9c2 TAG inh: inhibitors of triacylglycerol accumulation, primary screen, cell-based, uHTS, fluorescence, H9c2 | H9c2 cells, Nile Red lipid (TAG) fluorescence; cells loaded with 200 µM oleic acid | inhibition, % at 12.5 µM | 0.66% of 230,000 active;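 active means pattern-corrected inhibition of lipid staining of at least 50% with the nuclear-stain viability signal not falling by more than 50%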;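 further: 0% = DMSO wells and 100% = triacsin C control wells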
Starred values were filed as active, the others as inactive; · = no result shown. Compounds with a hit are over-represented: about 4.1% of the library has one in this group of screens.

SMILES	AHR act	Efflux pump inh	SMARCA2 activ	TbMetRS inhib	H9c2 TAG inh
CCCCC(=O)Nc1nc(C)c(-c2csc(Nc3ccccc3OC)n2)s1	77*	0	-1	0	0
COc1cc2c(C(=O)N3CCN(C)CC3)c(C)n(-c3ccccc3)c2cc1Br	1	0	0	-1	·
O=C(N/N=C/c1ccc2c(c1)OCO2)C1CC1	67*	0	5	-1	0
O=[N+]([O-])c1ccc(Cn2ccc3ccc(-c4ccc5ccn(Cc6ccccc6)c5c4)cc32)cc1	·	·	-2	·	·
CCOC(=O)/C(=C/c1cn(C)c2ccccc12)NC(=O)c1ccccc1	49*	0	2	0	1
CCN(CC(=O)Nc1c(F)cccc1F)C(=O)c1ccc(-n2cncn2)c([N+](=O)[O-])c1	-2	0	-2	2	4
O=[N+]([O-])c1cccc(C(=Nc2ccc(Cl)cc2)NO)c1	67*	0	-4	0	-11
S=C(NN=Cc1ccc2c(c1)OCO2)NN=Cc1ccc2c(c1)OCO2	·	·	4	0	-19
CCCN1CC(=O)N2C(c3ccccc3)c3[nH]c4ccccc4c3C[C@H]2C1=O (stereo partly specified)	·	0	-2	1	·
CCOC(=O)[C@@]12CCCC=C1N(CCc1ccc(Cl)cc1)C(=O)[C@H]2CC(=O)NCc1ccc(OC)c(OC)c1	·	·	-4	·	·
COc1ccc(C)cc1NC(=O)C(OC(=O)c1ccc([N+](=O)[O-])o1)c1ccccc1 (stereo unspecified)	47*	0	-1	0	·
COC(=O)C1=C(C)NC(=S)NC1c1cccc(OC)c1 (stereo unspecified)	·	·	0	·	·
C/C(=N\Nc1nc2ccccc2nc1C)c1ccccc1O	29	0	0	-1	52*
CCN(CC)C(=O)CC[C@H]1CC[C@]2(CCCN(c3ccccc3)C2)O1	·	·	-6	·	·
Cn1c(=O)cc(OCCCC(=O)NCc2ccccn2)c2ccccc21	1	0	0	-1	·
COc1cc(N2CCCC2)c(OC)cc1/C=C(/C#N)c1cccc(F)c1	69*	0	·	-1	·
COc1ccccc1/C(O)=C(\C#N)c1nc2ccccc2[nH]1	48*	0	2	0	11
CCCc1cc(=O)[nH]c(SCC(=O)c2c(C)[nH]c3ccccc23)n1	60*	0	0	-1	23
Cc1ccc(-n2nc3c(=O)n(C(C)C(=O)NCCc4cccs4)nc(C)c3c2C)cc1 (stereo unspecified)	2	0	·	0	·
N#Cc1c(C(F)(F)F)cc(-c2ccco2)nc1SCc1ccccn1	60*	0	5	-1	·
CCOC(=O)c1cc(-c2ccc(OC(F)F)cc2)nc2c1c(=O)[nH]c(=O)n2C	61*	-1	-2	0	·
Cc1ccc2nc(-c3ccc(Cl)cc3)c(Cc3ccsc3)n2c1	·	·	7.8*	·	·
C=C1[C@@H](CCO)N(S(=O)C(C)(C)C)C[C@@H]1C (stereo partly specified)	·	·	3	·	·
Cc1ccccc1CN1C(=O)c2ccccc2C1c1nnnn1-c1ccc2c(c1)OCCO2 (stereo unspecified)	·	·	7.9*	0	·
Cc1cc(-c2nnc(SCC(=O)Nc3cccc4ccccc34)n2N)n[nH]1	·	·	2	·	·
SMILES	AHR act	Efflux pump inh	SMARCA2 activ	TbMetRS inhib	H9c2 TAG inh
C/C(=N/NC(=O)CSc1nnc(SCc2ccc(C)cc2)s1)c1cccc(O)c1	·	·	-11	·	·
COCc1[nH]nc2c1C(c1ccccc1)N(Cc1ccccc1)C2=O (stereo unspecified)	·	·	6	·	·
Oc1[nH]c2ccccc2c1/C=N/c1nccs1	53*	0	4	-1	-11
CCOc1ccccc1C(=O)NC(C)c1ccc2c(c1)OCO2 (stereo unspecified)	52*	0	1	0	·
CC(C)C[C@H]1COc2cccc(F)c2S(=O)(=O)N1Cc1cn(Cc2ccco2)nn1	·	·	0	·	·
CCn1c2ccccc2c2nnc(SCC(N)=O)nc21	-2	0	3	-1	·
O=C1c2ccccc2NC(c2ccc(-c3ccccc3F)o2)N1O (stereo unspecified)	54*	0	3	0	14
CC(=O)c1cc(-c2ccc3[nH]ccc3c2)c(=O)n2c1CCC2	·	·	4	·	·
CCOC(=O)c1[nH]c(=O)[nH]c1CSc1nc(C)cc(C)n1	48*	0	1	0	21
COc1ccc2nc(NNC(=O)COc3ccccc3)sc2c1	72*	0	3	-1	-16
Clc1ccc(OCCn2ccnc2)c2ccccc12	74*	0	1	0	·
O=c1cc(-c2ccccc2)oc2cccc(O)c12	·	·	0	1	·
